Source: ChEMBL document CHEMBL4325907, “Diaryl hydroxylamines as pan or dual inhibitors of indoleamine 2,3-dioxygenase-1, indoleamine 2,3-dioxygenase-2 and tryptophan dioxygenase” (Eur J Med Chem, 2019)
pIC50: −log10 of the molar value. The source made the active and inactive calls. The calls are words filed in the database; no cut-off is given here.

Key:
[1] = Cytotoxicity against human HeLa cells assessed as cell viability up to 100 uM relative to control; assay type: cell-based; conditions: read-out: Activity
[2] = biological target: T1, Indoleamine 2,3-dioxygenase 2 (Mus musculus, UniProt Q8R0V5); assay: Inhibition of mouse IDO2 expressed in human T-REx cells using L-tryptophan as substrate after 20 hrs; assay type: cell-based
T1 sequence (Q8R0V5 whole entry): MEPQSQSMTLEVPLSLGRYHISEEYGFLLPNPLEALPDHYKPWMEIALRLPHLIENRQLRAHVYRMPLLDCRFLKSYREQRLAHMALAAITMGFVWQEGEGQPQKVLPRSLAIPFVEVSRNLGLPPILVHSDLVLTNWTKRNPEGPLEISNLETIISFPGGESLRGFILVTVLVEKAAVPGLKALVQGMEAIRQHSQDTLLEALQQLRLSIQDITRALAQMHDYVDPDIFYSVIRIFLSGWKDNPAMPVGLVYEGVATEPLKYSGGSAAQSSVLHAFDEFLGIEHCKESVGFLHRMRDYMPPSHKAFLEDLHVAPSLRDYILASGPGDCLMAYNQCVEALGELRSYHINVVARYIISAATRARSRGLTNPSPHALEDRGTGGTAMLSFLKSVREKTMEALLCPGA
In short: (§1)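 HeLa cells (endogenous human IDO1) were induced with 100 ng/mL IFNγ for 24 h at 100 μM Trp. T-REx cells carried tet-regulated human TDO (2 ng/mL doxycycline, 24 h, 100 μM Trp) or mouse IDO2 (doxycycline plus 8 mM 5-aminolevulinic acid, 20 μM hemin, 4 mM Trp, 48 h). After induction, compound serial dilutions were added in medium with final Trp 100 μM (IDO1/TDO) or 2 mM (IDO2) for 20 h at 37 °C. Read-out was TCA fixation, 65 °C hydrolysis, then p-dimethylaminobenzaldehyde colour.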

[3] = biological target: T2, Indoleamine 2,3-dioxygenase 2 (Homo sapiens) (UniProt Q6ZQW0); assay: Inhibition of IDO2 (unknown origin) at 100 uM using L-tryptophan as substrate by spectrophotometric method relative to control
T2 sequence (whole entry): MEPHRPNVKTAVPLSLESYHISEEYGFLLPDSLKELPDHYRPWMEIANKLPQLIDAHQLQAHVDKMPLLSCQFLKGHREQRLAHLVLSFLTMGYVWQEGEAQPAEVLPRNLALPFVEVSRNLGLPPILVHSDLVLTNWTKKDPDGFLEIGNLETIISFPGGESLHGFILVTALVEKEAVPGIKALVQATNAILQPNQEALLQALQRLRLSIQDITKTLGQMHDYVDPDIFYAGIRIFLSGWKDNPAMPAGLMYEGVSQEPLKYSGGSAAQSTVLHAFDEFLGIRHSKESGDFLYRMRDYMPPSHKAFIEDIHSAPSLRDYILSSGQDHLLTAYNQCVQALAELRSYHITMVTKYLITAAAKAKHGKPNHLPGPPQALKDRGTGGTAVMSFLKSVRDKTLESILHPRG

[4] = biological target: T3, Tryptophan 2,3-dioxygenase (Homo sapiens, UniProt P48775); assay: Inhibition of human TDO expressed in human T-REx cells using L-tryptophan as substrate after 20 hrs; assay type: cell-based; in short: as §1
Target sequence in this assay (P48775 whole entry): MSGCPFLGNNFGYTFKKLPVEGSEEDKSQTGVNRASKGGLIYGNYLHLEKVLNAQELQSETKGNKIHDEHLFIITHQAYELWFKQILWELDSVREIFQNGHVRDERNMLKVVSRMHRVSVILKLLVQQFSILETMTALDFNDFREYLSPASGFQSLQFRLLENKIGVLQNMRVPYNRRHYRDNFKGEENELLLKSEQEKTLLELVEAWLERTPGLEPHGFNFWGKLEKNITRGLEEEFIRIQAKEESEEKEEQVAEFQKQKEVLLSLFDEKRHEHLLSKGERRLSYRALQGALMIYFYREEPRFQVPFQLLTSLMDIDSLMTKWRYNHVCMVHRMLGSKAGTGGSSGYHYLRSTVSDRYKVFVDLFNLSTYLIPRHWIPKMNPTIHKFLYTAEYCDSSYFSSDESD

[5] = biological target: T3, Tryptophan 2,3-dioxygenase; assay: Inhibition of TDO (unknown origin) using L-tryptophan as substrate by spectrophotometric method
Target sequence in this assay (P48775 whole entry): as above

[6] = biological target: T4, Indoleamine 2,3-dioxygenase 1 (Homo sapiens, UniProt P14902); assay: Inhibition of IDO1 (unknown origin) using L-tryptophan as substrate by spectrophotometric method
Target sequence in this assay (P14902 whole entry): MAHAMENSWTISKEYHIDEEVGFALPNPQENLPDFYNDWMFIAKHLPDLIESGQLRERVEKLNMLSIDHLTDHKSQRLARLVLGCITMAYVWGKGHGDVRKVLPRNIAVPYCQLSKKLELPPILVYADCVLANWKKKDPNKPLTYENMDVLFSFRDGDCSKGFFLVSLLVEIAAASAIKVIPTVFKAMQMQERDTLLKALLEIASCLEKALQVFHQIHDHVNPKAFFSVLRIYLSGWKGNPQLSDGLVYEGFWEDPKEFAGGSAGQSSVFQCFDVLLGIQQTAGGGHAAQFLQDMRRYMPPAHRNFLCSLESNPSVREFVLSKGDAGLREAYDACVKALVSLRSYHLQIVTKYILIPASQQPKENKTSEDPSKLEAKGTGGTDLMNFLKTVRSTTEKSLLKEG

[7] = biological target: T3, Tryptophan 2,3-dioxygenase; assay: Inhibition of TDO (unknown origin) at 100 uM using L-tryptophan as substrate by spectrophotometric method relative to control
Target sequence in this assay (P48775 whole entry, looked up): as the sequence (P48775 whole entry) above

[8] = biological target: T4, Indoleamine 2,3-dioxygenase 1; assay: Inhibition of IDO1 (unknown origin) at 100 uM using L-tryptophan as substrate by spectrophotometric method relative to control
Target sequence in this assay (P14902 whole entry, looked up): as the sequence (P14902 whole entry) above

[9] = biological target: T4, Indoleamine 2,3-dioxygenase 1; assay: Inhibition of IDO1 in human HeLa cells using L-tryptophan as substrate after 20 hrs; assay type: cell-based; in short: as §1
Target sequence in this assay (P14902 whole entry): as above

[10] = Selectivity ratio of IC50 for inhibition of mouse IDO2 expressed in human T-REx cells to IC50 for inhibition of IDO1 in human HeLa cells; assay type: cell-based; in short: as §1
[11] = species: Homo sapiens; assay: Selectivity ratio of IC50 for inhibition of mouse IDO2 expressed in human T-REx cells to IC50 for inhibition of human TDO expressed in human T-REx cells; assay type: cell-based; in short: as §1
[12] = biological target: T5, Indoleamine 2,3-dioxygenase 2 (Homo sapiens, UniProt Q6ZQW0); assay: Inhibition of IDO2 (unknown origin) using L-tryptophan as substrate by spectrophotometric method
T5 sequence (Q6ZQW0 whole entry): T2 sequence (whole entry)

[13] = species: Homo sapiens; assay: Selectivity ratio of IC50 for inhibition of human TDO expressed in human T-REx cells to IC50 for inhibition of IDO1 in human HeLa cells; assay type: cell-based; in short: as §1
[14] = biological target: T4, Indoleamine 2,3-dioxygenase 1; assay: Inhibition of IDO1 in human HeLa cells at IC50 using L-tryptophan as substrate after 24 hrs in presence of 100% human serum by LC-MS/MS analysis; assay type: cell-based
Target sequence in this assay (P14902 whole entry, looked up): as the sequence (P14902 whole entry) above

[15] = species: Homo sapiens; assay: Selectivity ratio of IC50 for inhibition of IDO2 (unknown origin) to IC50 for inhibition of IDO1 (unknown origin)
[16] = species: Homo sapiens; assay: Selectivity ratio of IC50 for inhibition of TDO (unknown origin) to IC50 for inhibition of IDO1 (unknown origin)
[17] = biological target: T4, Indoleamine 2,3-dioxygenase 1; assay: Inhibition of IDO1 (unknown origin) at 200 uM using L-tryptophan as substrate by spectrophotometric method relative to control
Target sequence in this assay (P14902 whole entry, looked up): as the sequence (P14902 whole entry) above

[18] = biological target: T3, Tryptophan 2,3-dioxygenase; assay: Inhibition of TDO (unknown origin) at 200 uM using L-tryptophan as substrate by spectrophotometric method relative to control
Target sequence in this assay (P48775 whole entry, looked up): as the sequence (P48775 whole entry) above

[19] = biological target: T2, Indoleamine 2,3-dioxygenase 2 (Homo sapiens); assay: Inhibition of IDO2 (unknown origin) at 200 uM using L-tryptophan as substrate by spectrophotometric method relative to control

| SMILES | viability [1] | pIC50 [2] | inhibition [3] | pIC50 [4] | pIC50 [5] | pIC50 [6] | inhibition [7] | inhibition [8] | pIC50 [9] | pIC50 ([9]; hela) | Ratio IC50 [10] | Ratio IC50 [11] | pIC50 [12] | Ratio IC50 [13] | inhibition [14] | Ratio IC50 [15] | Ratio IC50 [16] | inhibition [17] | inhibition [18] | inhibition [19] |
| --- | --- | --- | --- | --- | --- | --- | --- | --- | --- | --- | --- | --- | --- | --- | --- | --- | --- | --- | --- | --- |
| NOC(c1ccccc1)c1ccc(Cl)cc1 (stereo not drawn) | ≥ 80% | 4.56 | 74.3% | 4.63 | 5.30 | 5.30 | > 95% | > 95% | 5.15 | – | – | – | – | – | – | – | – | – | – | – |
| COc1ccccc1C(ON)c1ccccc1 (stereo not drawn) | ≥ 80% | 4.78 | 80% | 4.31 | – | 4.64 | – | > 95% | – | 5.95 | – | – | – | – | – | – | – | – | – | – |
| NOC(c1ccccc1)c1ccccc1F (stereo not drawn) | ≥ 80% | 4.52 | 77.8% | 5.41 | – | 4.92 | 87.2% | > 95% | 5.90 | – | 10 | 10 | – | – | – | – | – | – | – | – |
| NOC(c1ccccc1)c1ccccc1Cl (stereo not drawn) | ≥ 80% | 4.97 | > 95% | 4.66 | – | 4.74 | 89.8% | > 95% | 5.61 | – | 5 to 10 | – | 4.60 | 5 to 10 | – | – | – | – | – | – |
| NOC(CCc1cccc(Cl)c1)c1ccccc1 (stereo not drawn) | ≥ 80% | 4.69 | 78.1% | 4.23 | – | 5.15 | 93.1% | > 95% | 5.17 | – | – | – | – | – | – | – | – | – | – | – |
| NOC(c1ccccc1)c1ccsc1 (stereo not drawn) | ≥ 80% | 4.30 | 76.5% | 5.36 | – | – | 93.3% | 83% | 5.47 | – | 10 | 10 | – | – | – | – | – | – | – | – |
| NOC(c1ccccc1)c1cccc(F)c1 (stereo not drawn) | ≥ 80% | 5.00 | 82% | 5.21 | 5.22 | 5.30 | > 95% | > 95% | 6.03 | – | – | – | – | – | – | – | – | – | – | – |
| NOC(c1ccccc1)c1ccc(Cl)c(Cl)c1 (stereo not drawn) | ≥ 80% | 4.71 | > 95% | 5.09 | 5.40 | 5.70 | > 95% | > 95% | 5.72 | – | – | – | 4.49 | – | – | – | – | – | – | – |
| NOC(c1ccccc1)c1ccc(Cl)cc1Cl (stereo not drawn) | ≥ 80% | 5.11 | 73% | 5.32 | 5.22 | 5.40 | > 95% | > 95% | 5.70 | – | – | – | – | – | inactive | – | – | – | – | – |
| NOC(c1ccccc1)c1cccc(Cl)c1Cl (stereo not drawn) | ≥ 80% | 5.05 | 72.4% | 5.34 | 5.05 | 5.10 | > 95% | > 95% | 5.73 | – | – | – | – | – | – | – | – | – | – | – |
| NOC(c1ccccc1)c1cccc(C(F)(F)F)c1 (stereo not drawn) | ≥ 80% | 4.61 | – | 4.87 | 4.92 | – | > 95% | 18% | – | 5.76 | – | – | – | – | – | – | – | – | – | – |
| NOC(c1ccc(Cl)cc1)c1ccc(Cl)cc1 | ≥ 80% | 4.90 | 69.3% | 5.34 | 5.70 | 5.52 | > 95% | > 95% | 5.96 | – | – | – | – | – | – | – | – | – | – | – |
| NOC(c1ccc(F)cc1)c1ccc(F)cc1 | ≥ 80% | 4.92 | 73.6% | 5.29 | 5.05 | 5.05 | > 95% | > 95% | 5.77 | – | – | – | – | – | – | – | – | – | – | – |
| O=C1CC(c2c[nH]c3ccc(F)cc23)C(=O)N1 (stereo not drawn) [PF-06840003] | ≥ 80% | 3.49 | – | 3.42 | – | – | – | – | – | – | – | – | – | – | – | – | – | – | – | – |
| NOC(c1ccccc1)c1cc(F)cc(F)c1 (stereo not drawn) | ≥ 80% | 5.06 | 83% | 5.46 | – | 5.40 | 92.6% | > 95% | 6.45 | – | – | – | – | – | – | – | – | – | – | – |
| NOC(c1ccccc1)c1cccc(C(F)(F)F)c1F (stereo not drawn) | ≥ 80% | 4.77 | 81.1% | 5.25 | – | 5.22 | 93.2% | > 95% | 6.03 | – | – | – | – | – | – | – | – | – | – | – |
| NOC(CCCC(=O)Nc1ccccc1)c1cccc(Cl)c1 (stereo not drawn) | ≥ 80% | 4.44 | 84.3% | 3.91 | – | 5.52 | 75.5% | > 95% | 5.84 | – | – | – | – | – | – | > 20 | > 20 | – | – | – |
| NOC(c1ccccc1)c1cc(C(F)(F)F)cc(C(F)(F)F)c1 (stereo not drawn) | 60% | 4.84 | – | 4.11 | – | – | – | – | 5.47 | – | – | – | – | – | – | – | – | 56% | 50.8% | 53.3% |
| NOC(c1ccccc1)c1cc(C(F)(F)F)ccc1F (stereo not drawn) | ≥ 80% | 5.05 | 73.8% | 5.04 | – | 5.10 | 73.4% | > 95% | 5.96 | – | – | – | – | – | – | – | – | – | – | – |
| NOC(c1ccccc1)c1cccc(Br)c1 (stereo not drawn) | 60% | 4.93 | 77.6% | 5.15 | – | 6.00 | 92.6% | > 95% | 6.23 | – | – | – | – | – | – | – | – | – | – | – |
| NOC(c1ccccc1)c1cc(Cl)cc(Cl)c1 (stereo not drawn) | ≥ 80% | 5.06 | 69.8% | 5.24 | – | 5.70 | 83.4% | > 95% | 6.06 | – | – | – | – | – | Active | – | – | – | – | – |
| NS(=O)(=O)NCCNc1nonc1C(=NO)Nc1ccc(F)c(Br)c1 [EPACADOSTAT] | ≥ 80% | 4.72 | – | 4.60 | – | – | – | – | – | – | – | – | – | – | – | – | – | – | – | – |
| NOC(c1ccccc1)c1ccccc1Br (stereo not drawn) | ≥ 80% | 4.91 | 81% | 4.65 | – | 4.77 | 90.4% | > 95% | 5.84 | – | 5 to 10 | – | – | 5 to 10 | – | – | – | – | – | – |
| NOC(c1ccccc1)c1ccc(F)cc1F (stereo not drawn) | 60% | 4.72 | 46% | 5.20 | – | 5.15 | 90.3% | > 95% | 5.92 | – | – | – | – | – | – | – | – | – | – | – |
| NOC(c1ccccc1)C1CCCCC1 (stereo not drawn) | ≥ 80% | 4.40 | 88.6% | 2.56 | – | – | 43.6% | 76% | 4.68 | – | – | – | – | – | – | – | – | – | – | – |
| NOC(c1ccccc1)c1ccc(O)cc1 (stereo not drawn) | ≥ 80% | 4.90 | – | 4.53 | – | – | – | – | 5.54 | – | – | – | – | – | – | – | – | 18.3% | 48.7% | 72.3% |
